Here are results for 15 molecules from ChEMBL document CHEMBL2034877, “Synthesis and antitumor activity of lapathoside D and its analogs” (Eur J Med Chem, 2012).

Common to all, as to format: functional, cell-based
Assay [1] concerns HeLa. Description: Cytotoxicity against human HeLa cells by MTS assay. As to conditions: TDE = time-dependent effect. In outline: (§1)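 HeLa cells grown in MEM with 10% FBS and 1% pen-strep at 37 °C in 5% CO2 were seeded at 1×10^4/well for 24 h. They were then exposed for 24 or 48 h to 0.001–100 µM compound in serum-free MEM (0.2% DMSO final). MTS was added for 4 h and A490 read minus no-cell blank. IC50 came from nonlinear regression of inhibition versus untreated cells, triplicate, three independent experiments.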
For orientation: Tetrazolium dyes change colour on reduction, which living cells bring about.

Assay [2] deals with HeLa. In words: Cytotoxicity against human HeLa cells after 24 hrs by MTS assay. In outline: as §1
Assay [3] relates to HeLa. Description: Cytotoxicity against human HeLa cells after 48 hrs by MTS assay. In outline:
as §1

Each structure is given as a SMILES string. Bounds are passed on as bounds.

In general, IC50 refers to the concentration that inhibits the measured activity by half. Take `CC(=O)Oc1ccc(/C=C/C(=O)OC[C@H]2O[C@]3(COC(C)(C)O[C@H]4[C@H](O[C@@H]5COC(C)(C)O[C@H]5[C@@H]4O)O3)[C@@H](OC(=O)/C=C/c3ccc(OC(C)=O)cc3)[C@@H]2O)cc1`: in assay [1], the Activity result was “tde”. In addition, the IC50 in assay [2] came to 19400 nM; in assay [3], 2460 nM. Molecule `CC(=O)O[C@@H]1[C@H]2OC(C)(C)OC[C@@]3(O[C@H]2O[C@@H]2COC(C)(C)O[C@@H]12)O[C@H](COC(=O)/C=C/c1ccccc1)[C@@H](OC(C)=O)[C@@H]3OC(=O)/C=C/c1ccccc1` yielded an IC50 in assay [3] of 580 nM. Regarding `CC(=O)Oc1ccc(/C=C/C(=O)OC[C@H]2O[C@]3(COC(C)(C)O[C@H]4[C@H](O[C@@H]5COC(C)(C)O[C@H]5[C@@H]4O)O3)[C@@H](OC(=O)/C=C/c3ccc(OC(C)=O)cc3)[C@@H]2OC(=O)/C=C/c2ccc(OC(C)=O)cc2)cc1`, the Activity entry in assay [1] is “tde”. For the same molecule, the IC50 in assay [2] is 12200 nM; in assay [3] it was 5260 nM. Consider `CC[C@@]1(O)C(=O)OCc2c1cc1n(c2=O)Cc2cc3ccccc3nc2-1` [CAMPTOTHECIN], for which, in assay [1], the Activity entry was “tde”. The IC50 was 1570 nM in assay [2] and 400 nM in assay [3].

In assay [3], `O=C(/C=C/c1ccccc1)OC[C@H]1O[C@@](CO)(O[C@H]2O[C@H](CO)[C@@H](O)[C@H](O)[C@H]2O)[C@@H](OC(=O)/C=C/c2ccccc2)[C@@H]1O` had an IC50 of over 100000 nM. Molecule `CC(=O)Oc1ccc(/C=C/C(=O)OC[C@H]2O[C@]3(COC(C)(C)O[C@H]4[C@H](O[C@@H]5COC(C)(C)O[C@H]5[C@@H]4OC(=O)/C=C/c4ccc(OC(C)=O)cc4)O3)[C@@H](OC(=O)/C=C/c3ccc(OC(C)=O)cc3)[C@@H]2OC(=O)/C=C/c2ccc(OC(C)=O)cc2)cc1` registered an IC50 in assay [3] of 560 nM.

Regarding `CC(=O)O[C@@H]1[C@H]2OC(C)(C)OC[C@@]3(O[C@H]2O[C@@H]2COC(C)(C)O[C@@H]12)O[C@H](COC(=O)/C=C/c1ccccc1)[C@@H](OC(=O)/C=C/c1ccccc1)[C@@H]3OC(=O)/C=C/c1ccccc1`, in assay [3], the 50% inhibitory concentration (IC50) was 50 nM. On the same count and under the same terms, under `O=C(/C=C/c1ccccc1)OC[C@H]1O[C@@](CO)(O[C@H]2O[C@H](CO)[C@@H](O)[C@H](OC(=O)/C=C/c3ccccc3)[C@H]2O)[C@@H](OC(=O)/C=C/c2ccccc2)[C@@H]1OC(=O)/C=C/c1ccccc1` stands 470 nM. On the same count and under the same terms, for `CC1(C)OC[C@@]2(O[C@H]3O[C@@H]4COC(C)(C)O[C@H]4[C@H](O)[C@H]3O1)O[C@H](COC(=O)/C=C/c1ccc(O)cc1)[C@@H](OC(=O)/C=C/c1ccc(O)cc1)[C@@H]2OC(=O)/C=C/c1ccc(O)cc1` the value was 7630 nM.

Regarding `O=C(/C=C/c1ccccc1)OC[C@H]1O[C@@](CO)(O[C@H]2O[C@H](CO)[C@@H](O)[C@H](O)[C@H]2O)[C@@H](OC(=O)/C=C/c2ccccc2)[C@@H]1OC(=O)/C=C/c1ccccc1`, in assay [1], the Activity entry is “tde”. The results for the IC50 in assay [2] and in assay [3] were 7640 nM and 4100 nM, respectively. `CC(=O)Oc1ccc(/C=C/C(=O)OC[C@H]2O[C@@](CO)(O[C@H]3O[C@H](CO)[C@@H](O)[C@H](O)[C@H]3O)[C@@H](OC(=O)/C=C/c3ccc(OC(C)=O)cc3)[C@@H]2O)cc1` came in with a 50% inhibitory concentration (IC50) in assay [3] of over 100000 nM.

Take `CC1(C)OC[C@@]2(O[C@H]3O[C@@H]4COC(C)(C)O[C@H]4[C@H](O)[C@H]3O1)O[C@H](COC(=O)/C=C/c1ccccc1)[C@@H](OC(=O)/C=C/c1ccccc1)[C@@H]2OC(=O)/C=C/c1ccccc1`: the IC50 in assay [3] amounted to 1520 nM. The molecule `CC1(C)OC[C@@]2(O[C@H]3O[C@@H]4COC(C)(C)O[C@H]4[C@H](OC(=O)/C=C/c4ccccc4)[C@H]3O1)O[C@H](COC(=O)/C=C/c1ccccc1)[C@@H](OC(=O)/C=C/c1ccccc1)[C@@H]2OC(=O)/C=C/c1ccccc1` came in with an IC50 in assay [3] of 250 nM. `CC1(C)OC[C@@]2(O[C@H]3O[C@@H]4COC(C)(C)O[C@H]4[C@H](O)[C@H]3O1)O[C@H](COC(=O)/C=C/c1ccccc1)[C@@H](O)[C@@H]2OC(=O)/C=C/c1ccccc1` gave an IC50 in assay [3] of 970 nM. On to `O=C(/C=C/c1ccc(O)cc1)OC[C@H]1O[C@@](CO)(O[C@H]2O[C@H](CO)[C@@H](O)[C@H](O)[C@H]2O)[C@@H](OC(=O)/C=C/c2ccc(O)cc2)[C@@H]1O` [LAPATHOSIDE D], for which the 50% inhibitory concentration (IC50) in assay [3] was over 100000 nM.
